Assay results as given in ChEMBL document CHEMBL5303300, “EUbOPEN Chemogenomics Library - Multiplex” (2023).
Values joined by “and” are separate entries in the source; they are usually repeats but may differ in a detail not shown here. Equal entries are not always repeated.

System: Fibroblast
Test: Multiplex assay against human fibroblast
Format: toxicity, cell-based
Details: number of replicates 2
Summary of the method: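 Cells were classed with CellPathfinder machine-learning gating, first as Hoechst high-intensity objects or normal cells, then (normal cells) as healthy, pyknosed or fragmented nuclei, and finally (pyknosed cells) as mitotic or apoptotic. Staining of live cells at seeding used Hoechst33342, BioTracker Green Microtubule Cytoskeleton Dye, MitoTracker Red and Annexin V Alexa Fluor 680, with imaging on a CQ1 microscope at 37°C and 5% CO2 after compound addition. Tubulin, mitochondrial-mass and membrane-permeability phenotypes are per cents of healthy-nucleus cells.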

[1] = 12 h, 1 µM, compound concentration 1 uM
[2] = 12 h, 10 µM, compound concentration 10 uM
[3] = 24 h, 1 µM, compound concentration 1 uM
[4] = 24 h, 10 µM, compound concentration 10 uM
[5] = 48 h, 1 µM, compound concentration 1 uM
[6] = 48 h, 10 µM, compound concentration 10 uM
[7] = 12 h, 0 µM, compound concentration 0 uM
[8] = 24 h, 0 µM, compound concentration 0 uM
[9] = 48 h, 0 µM, compound concentration 0 uM

## CS(=O)(=O)c1ccc(C(=O)Nc2cc(F)c(F)c(COc3cc(F)c(Br)cc3CN3CC[C@H](O)C3)c2)c(Cl)c1.O=CO
[1]
  Population Apoptotic (%): 25% and 38%
  Population Healthy Nuclei (%): 55%
  Population Hoechst High Intensity Objects (%): 0%
  Population Mitotic Cells (%): 75% and 61%
  Population Normal (%): 100%
  Total Cell Count: 220 and 267
[2]
  Population Apoptotic (%): 80% and 55%
  Population Healthy Nuclei (%): 29%
  Population Hoechst High Intensity Objects (%): 0%
  Population Mitotic Cells (%): 20% and 44%
  Population Normal (%): 100% and 99%
  Total Cell Count: 162 and 357
[3]
  Population Apoptotic (%): 54% and 55%
  Population Healthy Nuclei (%): 64% and 54%
  Population Hoechst High Intensity Objects (%): 0%
  Population Mitotic Cells (%): 45% and 44%
  Population Normal (%): 99%
  Total Cell Count: 246 and 309
[4]
  Population Apoptotic (%): 94% and 79%
  Population Healthy Nuclei (%): 35% and 27%
  Population Hoechst High Intensity Objects (%): 0%
  Population Mitotic Cells (%): 5%
  Population Normal (%): 100% and 99%
  Total Cell Count: 154 and 339
[5]
  Population Apoptotic (%): 73% and 71%
  Population Healthy Nuclei (%): 61% and 60%
  Population Hoechst High Intensity Objects (%): 0%
  Population Mitotic Cells (%): 26%
  Population Normal (%): 99%
  Total Cell Count: 294 and 351
[6]
  Population Apoptotic (%): 93% and 91%
  Population Healthy Nuclei (%): 25% and 19%
  Population Hoechst High Intensity Objects (%): 0%
  Population Mitotic Cells (%): 6% and 8%
  Population Normal (%): 99%
  Total Cell Count: 147 and 311

## COc1cc(C(N)=O)ccc1Nc1ncc2c(n1)N(CCC(C)C)[C@H](C)C(=O)N2C
[7]
  Population Apoptotic (%): 87% and 56%
  Population Fragmented Nuclei (%): 48% and 61%
  Population Healthy Nuclei (%): 41% and 32%
  Population Hoechst High Intensity Objects (%): 0%
  Population Mitochondria Different-Phenotype (%): 0% and 3%
  Population Normal (%): 100%
  Population Pyknosed Nuclei (%): 9% and 5%
  Population Tubulin-Different-Phenotype (%): 79% and 61%
  Total Cell Count: 166 and 267
[1]
  Population Apoptotic (%): 56% and 34%
  Population Fragmented Nuclei (%): 17% and 20%
  Population Healthy Nuclei (%): 57% and 64%
  Population Hoechst High Intensity Objects (%): 0%
  Population Membrane Permeable-Phenotype (%): 7% and 15%
  Population Mitochondria Different-Phenotype (%): 0% and 2%
  Population Mitotic Cells (%): 43% and 65%
  Population Normal (%): 99% and 100%
  Population Pyknosed Nuclei (%): 25% and 15%
  Population Tubulin-Different-Phenotype (%): 22% and 28%
  Total Cell Count: 148 and 165
[8]
  Population Apoptotic (%): 80% and 69%
  Population Fragmented Nuclei (%): 54% and 72%
  Population Healthy Nuclei (%): 29% and 21%
  Population Hoechst High Intensity Objects (%): 0%
  Population Membrane Permeable-Phenotype (%): 17% and 9%
  Population Mitochondria Different-Phenotype (%): 4% and 7%
  Population Mitotic Cells (%): 19% and 30%
  Population Normal (%): 100%
  Population Tubulin-Different-Phenotype (%): 78% and 65%
  Total Cell Count: 162 and 237
[3]
  Population Apoptotic (%): 54% and 61%
  Population Fragmented Nuclei (%): 13% and 27%
  Population Healthy Nuclei (%): 65% and 56%
  Population Hoechst High Intensity Objects (%): 0%
  Population Membrane Permeable-Phenotype (%): 10% and 5%
  Population Mitochondria Different-Phenotype (%): 0%
  Population Mitotic Cells (%): 45% and 38%
  Population Normal (%): 100%
  Population Pyknosed Nuclei (%): 20% and 15%
  Population Tubulin-Different-Phenotype (%): 10% and 14%
  Total Cell Count: 152 and 166
[9]
  Population Apoptotic (%): 82% and 80%
  Population Fragmented Nuclei (%): 64% and 84%
  Population Healthy Nuclei (%): 21% and 9%
  Population Hoechst High Intensity Objects (%): 0%
  Population Membrane Permeable-Phenotype (%): 18% and 8%
  Population Mitochondria Different-Phenotype (%): 0% and 8%
  Population Mitotic Cells (%): 17% and 20%
  Population Normal (%): 100%
  Population Pyknosed Nuclei (%): 13% and 6%
  Population Tubulin-Different-Phenotype (%): 64% and 56%
  Total Cell Count: 171 and 241
[5]
  Population Apoptotic (%): 68% and 46%
  Population Fragmented Nuclei (%): 18% and 25%
  Population Healthy Nuclei (%): 66%
  Population Hoechst High Intensity Objects (%): 0%
  Population Membrane Permeable-Phenotype (%): 9% and 11%
  Population Mitochondria Different-Phenotype (%): 0%
  Population Mitotic Cells (%): 32% and 53%
  Population Normal (%): 100%
  Population Pyknosed Nuclei (%): 15% and 8%
  Population Tubulin-Different-Phenotype (%): 8% and 10%
  Total Cell Count: 161 and 162
